Compound activity (PubChem)
MT1-MMP act inh – MT1-MMP (human) activation inhibition. HT1080 RFP-PRO-GFP cells, GFP/RFP ratio fluorescence, overnight; percent of plate control window, DMSO zero. GFP/RFP ratio change, % at 20 µM. hit rate 0.061% among 360,000. AID 651647;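 active means GFP/RFP ratio change of at least 30% with cell ATP level not reduced by more than half and red fluorescence within 50% of control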
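Assay system: HT1080 RFP-PRO-GFP cells | Dosing: 20 µM single dose, 1% DMSO | Incubation: Cells overnight before dosing, compound overnight, 37 °C, 5% CO2 | Evaluation: GFP/RFP fluorescence ratio | Control set: DMSO-only wells and HT1080 RFP-L50D-GFP cell wells as references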
Tb MetRS inh – blocks T. brucei methionyl-tRNA synthetase activity | purified T. brucei MetRS, ATP depletion, Kinase-Glo luminescence | inhibition, % at 11.9 µM | hit rate 0.4% among 360,000 | AID 624268;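 active means inhibition above a per-plate cutoff of the control wells' mean inhibition plus 3 SD, cut at about 5.5% in these data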
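Material – parasite MetRS enzyme · Medium – HEPES-MgCl2-KCl buffer plus DTT, spermine, BSA, pyrophosphatase · Reagent – ATP, methionine and E. coli bulk tRNA substrates · Times – 15 min enzyme-compound preincubation, 2 h reaction, 10 min detection, 25 °C · Measured by – luminescence of leftover ATP · Evaluation – percent inhibition relative to median high and low control wells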
Rin1-Abl PPI inh – inhibitors of human Rin1-Abl protein interaction; P00519+Q13671; TR-FRET Rin1/Abl binding, biochemical; inhibition, % at 7.35 µM; hit rate 0.4% among 360,000; AID 588664; in the data active means inhibition above about 5%, passing the limit was not always enough
SKN-1 inh – C. elegans SKN-1 inhibition; C. elegans VP596 Pgst-4::GFP/RFP ratio, acrylamide-induced, 24 h; inhibition, % at 21.8 µM; hit rate 0.49% among 360,000; AID 624304;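 active means interference check ratio from 0.5 to 1.5 plus GFP to RFP signal ratio inhibition reaching or exceeding a fixed threshold, cut at about 30% in these data, passing the limit was not always enough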
Arrestin-AP2 inh – human beta-arrestin and AP2 interaction inhibition. FITC-arrestin peptide / GST-AP2 beads, flow cytometry; AP2 beta2 appendage carries R879A mutation. inhibition, % at 10 µM. hit rate 0.31% among 340,000;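 active means inhibition above a set limit, near 3 SD of compounds lacking own fluorescence, cut at about 54% in these data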
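System: GST-AP2 R879A glutathione beads | Also added: FITC-arrestin peptide, 50 nM | Times: 12 min plus 1 h, RT | Signal: Bead flow cytometry, FITC channel | Buffer or medium: PBS with 0.05% Tween 20 and 0.1% BSA | Read-out basis: Percent drop in bead-associated FITC signal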
Numbers stand for hits; 0 = inactive; - = no result shown; ! = a repeat was not active. Most compounds without a hit are left out; they make up all but 1.6% or so of the library.

SMILES	MT1-MMP act inh	Tb MetRS inh	Rin1-Abl PPI inh	SKN-1 inh	Arrestin-AP2 inh
COc1ccc(-c2cc(-c3ccccc3)n[nH]2)c(O)c1	0	0	0	35	0
Oc1cccc(CN2CCOCC2)c1O	0	0	13	0	0
CC(=O)Oc1ccc(C(=O)Nc2cccc(-c3nnc(-c4ccco4)o3)c2)cc1	0	0	0	0	0
COc1cc2oc3ccccc3c(=O)c2cc1OC	0	0	0	0	0
CCn1c(/N=C/c2ccccc2NS(=O)(=O)c2ccc(C)cc2)nc2ccccc21	0	6.5	0	0	0
CCCC1CC(C)(/C(C)=N\NC(N)=S)OC1=O (stereo not given)	0	0	0	0	56
CCN(CC)Cc1ccc(NC(=O)c2sc3cc(Cl)ccc3c2Cl)cc1	0	0	0	51	0
O=C1c2c(-c3ccc(Br)cc3)noc2CCN1Cc1cn(-c2ccccc2)nn1	0	0	-	0	-
COc1ccc(CNC(=O)CC[C@H]2O[C@@H](n3ccc(=O)[nH]c3=O)[C@H](O)[C@@H]2O)cc1	0	0	0	0	-
CCCCn1nnnc1NCc1ccc(C)s1	0	0	0	41	0
Cc1nc(N)c(C#N)c(-c2ccc3c(c2)OCO3)c1C	0	0	0	0	0
COc1cc(/C=C/CN2CCC(C(=O)NC(c3ccc(F)cc3)c3ccc4ccccc4n3)CC2)ccc1OC(C)=O (stereo not given)	0	0	0	0	-
Cc1c(NC(=O)/C(C#N)=C/c2ccc(-c3ccc(Cl)c(Cl)c3)o2)c(=O)n(-c2ccccc2)n1C	0	0	0	46	0
CCCc1cc(CN2CCOCC2)c(O)c(CN2CCOCC2)c1O	0	0	0	0	0
COC(=O)C(C(=O)OC)c1ccc(-n2cccc2)cc1	0	0	0	0	56
Cc1ccc(Cn2cc(CN3CC(N4CCN(C5CCN(C)CC5)CC4)CS3(=O)=O)nn2)cc1 (stereo not given)	0	0	-	0	-
c1ccc(CNc2nc(-c3cccnc3)nc3ccccc23)cc1	0	0	0	0	0
O=C(Nc1ccc(Cl)cc1)Nc1ccc(Br)cn1	0	0	0	37	0
Cn1c(C(=O)Nc2ccc3c(c2)OCO3)cc2c(=O)n(C)c3ccccc3c21	0	0	0	0	0
CCCCNC(=S)N(CCN(CC)CC)Cc1cc2cc3c(cc2[nH]c1=O)OCCO3	0	0	0	0	0
Nc1ccc(CSc2ccc(Cl)cc2)c(Cl)c1	0	0	0	45	0
Clc1ccc2oc(SCc3cccnc3)nc2c1	0	0	0	41	0
COC(=O)c1cc(NC(=O)CN(c2ccc3c(c2)OCO3)S(C)(=O)=O)ccc1Cl	0	0	0	36	0
Cc1cccc(NC(=O)NCCCCc2ccccc2)c1	0	0	0	0	0
CCN(CC)C(=O)C1=C(C)N(CCCOC)C(=O)C(CC(=O)NC2CCCCC2)C1 (stereo not given)	0	0	0	0	-
SMILES	MT1-MMP act inh	Tb MetRS inh	Rin1-Abl PPI inh	SKN-1 inh	Arrestin-AP2 inh
O=C1CCC(C(=O)N2CCCO2)CN1Cc1cccc(C(F)(F)F)c1 (stereo not given)	0	0	0	0	0
CSC(=NCCCN1CCOCC1)NS(=O)(=O)c1cccs1	0	0	0	43!	0
O=C(NCc1ccccc1)C(c1ccco1)N1CCN(c2ccccc2F)CC1 (stereo not given)	0	0	-	0	-
COc1ccc(OCC(O)CNS(=O)(=O)c2ccc(NC(C)=O)cc2)cc1 (stereo not given)	0	0	0	0	0
O=C(/C=C/c1ccccc1Cl)OCC(=O)c1ccc[nH]1	0	0	0	0	0
CCOc1ccc(C2c3[nH]c4ccccc4c3C[C@H]3C(=O)N(C4CCN(Cc5ccccc5)CC4)CC(=O)N23)cc1OC (stereo not given in full)	0	0	0	0	0
CCc1ccc(CN(C)CC(=O)Nc2ccc(S(=O)(=O)N3CCOCC3)cc2)cc1	0	0	0	0	0
Cc1ccc(C(c2cc(Cl)c3cccnc3c2O)N2CCN(C)CC2)cc1 (stereo not given)	0	0	0	0	0
Cc1cc(OCC(O)CN2CCN(C)CC2)ccc1C(C)C (stereo not given)	0	0	0	36!	0
CC1Oc2ccc(C#N)cc2N(Cc2cccc(F)c2)C1=O (stereo not given)	0	0	0	0	-
CCOC(=O)[C@]12CCC=C1N(Cc1ccc(Cl)cc1Cl)C(=O)[C@H](CC(=O)NCc1ccc(C)o1)C2	0	0	-	0	-
Nc1c(S(=O)(=O)O)cc(NC(=O)c2ccccc2)c2c1C(=O)c1ccccc1C2=O	57	0	0	0	0
CCN(C(=O)COC(=O)c1cc(-c2cccc3ccccc23)nc2ccccc12)C1CCS(=O)(=O)C1 (stereo not given)	0	0	0	39	0
Clc1ccc(-c2nnn(Cc3nc4ccccc4s3)n2)cc1	0	0	0	57	0
COc1cccc(S(=O)(=O)N(C)C[C@@H]2OCc3cnnn3CCCC(=O)N([C@@H](C)CO)C[C@H]2C)c1	0	0	0	0	-
O=C(COC(=O)c1ccc(Br)o1)Nc1ccc(S(=O)(=O)N2CCCC2)cc1	0	0	0	40	0
O=C(/C=C/c1cccs1)c1ccc(N2CCOCC2)cc1	0	0	0	36	0
O=C1NC(c2cccc3ccccc23)Nc2ccccc21 (stereo not given)	0	0	0	0	0
Cc1cccc(CC(=O)NCCn2c(C)cc3ccccc32)c1	0	0	0	38	0
O=C(NN=Cc1ccc(O)c(O)c1)c1ccccc1	0	0	0	0	-
O=C1c2ccccc2C(=O)C12OC2c1cccc2ccccc12 (stereo not given)	0	0	13	0	0
Cc1ccc(NC(=O)c2cccs2)cc1NC(=O)c1ccco1	0	0	0	44	0
Cc1ccc(NC(=S)NC(=O)C2CC2)c(C)c1	0	0	0	45	0
Cc1cc2nn(-c3ccc(F)cc3)nc2cc1N	0	0	0	39	0
N#Cc1nc(-c2ccco2)oc1NCc1cccnc1	0	0	0	0	0
SMILES	MT1-MMP act inh	Tb MetRS inh	Rin1-Abl PPI inh	SKN-1 inh	Arrestin-AP2 inh
CN(C)/C=N/NC(=O)c1ccccc1	0	0	0	0	0
O=C(Nc1ccc(F)c(Cl)c1)c1cc(C2CCCCN2C(=O)c2ccccc2)on1 (stereo not given)	0	0	0	0	-
O=C(O)c1cc2ccccc2c(N=Nc2cccnc2)c1O	0	0	0	39	0
CCOC(=O)N1CCC(N2C(=O)c3ccccc3C2Nc2ccc(S(=O)(=O)N3CCOCC3)cc2)CC1 (stereo not given)	0	0	14	0	0
Cc1ccc2c(c1)c(C)c(C)n2CC(O)CN1CCOCC1 (stereo not given)	0	0	0	39	0
Cc1cc(C)c(NC(=O)CNC(=O)COC(=O)C2CCN(c3ccc(C(F)(F)F)cn3)CC2)c(C)c1	0	0	0	0	0
